Assay results taken from ChEMBL document CHEMBL1156453, “Cellular characterization of a novel focal adhesion kinase inhibitor” (J Biol Chem, 2007).
The source made the active and inactive calls. The calls are words filed in the database; no cut-off is given here.

Key:
PC-3 [1] = test: Induction of apoptosis in human PC3 cells attached in serum containing medium assessed as histone accumulation after 24 hrs by ELISA
[2] = target: Tyrosine-protein kinase Fyn (Homo sapiens) (UniProt P06241); test: Inhibition of Fyn at 1 uM
[3] = target: Protein kinase C alpha type (Homo sapiens) (UniProt P17252); test: Inhibition of human PKCalpha at 1 uM
Focal adhesion kinase 1 [4] = target: T1, Focal adhesion kinase 1 (Homo sapiens, UniProt Q05397); test: Inhibition of FAK Tyr397 phosphorylation in human PC3 cells after 60 mins by Western blot analysis
[5] = target: Mitogen-activated protein kinase 1 (Homo sapiens) (UniProt P28482); test: Inhibition of human MAPK1 at 1 uM
How it was run: (§1)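 Recombinant kinases were screened in a commercial profiling panel with the compound at a single concentration of 1 μM. The read-out is percent inhibition of each enzyme's kinase activity.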

PC-3 [6] = test: Cell number in human PC3 cells at 1 uM after 3 days as % of control; settings: PC-3, 72 h
Focal adhesion kinase 1 [7] = target: T1, Focal adhesion kinase 1; test: Inhibition of FAK Tyr397 phosphorylation in human FG cells after 60 mins by Western blot analysis
[8] = target: Ephrin type-A receptor 2 (Homo sapiens) (UniProt P29317); test: Inhibition of EphA2 at 1 uM
[9] = target: Phosphatidylinositol 4,5-bisphosphate 3-kinase catalytic subunit gamma isoform (Homo sapiens) (UniProt P48736); test: Inhibition of human PI3-Kgamma at 1 uM
Focal adhesion kinase 1 [10] = target: T1, Focal adhesion kinase 1; test: Inhibition of FAK Tyr397 phosphorylation in human L3.6pl cells after 60 mins by Western blot analysis
[11] = Inhibition of FAK Tyr397 phosphorylation in dog MDCK cells after 60 mins by Western blot analysis; format: cell-based; settings: Canis lupus familiaris, 1 h
How it was run: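 MDCK cells treated with increasing inhibitor concentrations, 60 min, as for REF52. Whole-cell lysates immunoblotted for phospho-FAK Tyr397 and total FAK. Phospho-signal normalized to total FAK, and IC50 derived from the concentration series.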

[12] = Inhibition of fibronectin-stimulated cell migration of rat REF52 cells at 1.0 uM pretreated for 30 mins measured after 6 hrs by transwell assay relative to control; format: functional
How it was run: (§2)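 Modified Boyden transwell, 8-μm pores. REF52 cells (1 × 10⁵) pretreated 30 min with inhibitor, which stayed in both chambers. Attractant was 10% FBS in the lower chamber, or membrane underside coated with 1.5 μg/ml fibronectin overnight at 4 °C under serum-free DMEM. Migration 6 h at 37 °C. Underside cells fixed, crystal-violet stained and counted in four fields. Triplicates normalized to untreated control; ANOVA then t-tests.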

Homo sapiens = species on record: Homo sapiens; test: Inhibition of human PKBalpha at 1 uM
How it was run: as §1

Focal adhesion kinase 1 [13] = target: T1, Focal adhesion kinase 1; test: Inhibition of FAK Tyr397 phosphorylation in human SKOV3 cells after 60 mins by Western blot analysis
[14] = target: Platelet-derived growth factor receptor beta (Homo sapiens) (UniProt P09619); test: Inhibition of PDGFRbeta at 1 uM
[15] = Inhibition of cell migration of rat REF52 cells assessed as reduction in rate of movement of cell into wound at 1 uM by wound healing assay in presence of 10% serum; format: functional; design: scale not given: the % may be the effect or the level left
How it was run: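 Confluent REF52 monolayers wounded with a pipette tip, with inhibitor added at wounding. Starting 1 h later, cells filmed for 9 h at 37 °C by DIC time-lapse microscopy. Nuclei of single cells tracked, and speed taken as track length divided by total movie time.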

[16] = target: Epidermal growth factor receptor (Homo sapiens) (UniProt P00533); test: Inhibition of human EGFR at 1 uM
[17] = Inhibition of 10% serum-stimulated cell migration of rat REF52 cells at 1.0 uM pretreated for 30 mins measured after 6 hrs by transwell assay relative to control; format: functional
How it was run: as §2

[18] = Inhibition of MKK at 1 uM
How it was run: as §1

[19] = Inhibition of fibronectin-stimulated cell migration of rat REF52 cells at 10 uM pretreated for 30 mins measured after 6 hrs by transwell assay relative to control; format: functional
How it was run: as §2

Focal adhesion kinase 1 [20] = target: T1, Focal adhesion kinase 1; test: Inhibition of FAK Tyr397 phosphorylation in human A431 cells by ELISA
[21] = target: Cyclin-dependent kinase 1/cyclin B1 (Homo sapiens, UniProt P06493); test: Inhibition of human CDK1/cyclinB; format: protein-complex assay
[22] = target: Inhibitor of nuclear factor kappa-B kinase subunit beta (Homo sapiens) (UniProt O14920); test: Inhibition of human IKK-beta at 1 uM
NIH3T3 = test: Inhibition of focal adhesion turnover in wounded mouse NIH3T3 cells expressing GFP-paxillin assessed as average adhesion life-time at 1 uM by TIRF microscopy; format: functional
[23] = target: Cyclin-dependent kinase 2 (Homo sapiens) (UniProt P24941); test: Inhibition of human CDK2/cyclinA at 1 uM
[24] = target: Protein kinase C theta type (Homo sapiens) (UniProt Q04759); test: Inhibition of PKCtheta at 1 uM
[25] = target: Serine/threonine-protein kinase Chk1 (Homo sapiens) (UniProt O14757); test: Inhibition of CHK1 at 1 uM
How it was run: as §1

PC-3 [26] = test: Induction of apoptosis in attached human PC3 cells assessed as histone accumulation after 24 hrs by ELISA; format: functional, cell-based
How it was run: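 Attached cells in serum-containing medium treated with inhibitor at the indicated concentrations, 24 h for REF52 and PC3, 16 h for MDCK, then lysed. Free histones in lysates measured by cell death detection ELISA, in duplicate. Untreated adherent cells were the negative control. Cells suspended 16–24 h in serum-free medium were the positive control. One of three experiments shown.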

[27] = target: Cyclin-dependent kinase 7 (Homo sapiens, UniProt P50613); test: Inhibition of human CDK7/cyclinH/MAT1 at 1 uM
How it was run: as §1

[28] = target: Paxillin (Rattus norvegicus) (UniProt Q66H76); test: Induction of paxillin organization loss in focal adhesion in rat REF52 cells at 3 uM after 1 hr by immunostaining; format: cell-based
How it was run: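 REF52 cells held in suspension 30 min to 1 h without serum with inhibitor, then plated on 5 μg/ml fibronectin-coated coverslips for 60 min with inhibitor still present. Cells fixed in 4% paraformaldehyde, permeabilized with Triton X-100 and immunostained for paxillin and phospho-FAK Tyr397. Imaged by fluorescence microscopy, 60× objective.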

[29] = target: Cyclin-dependent kinase 2 (Homo sapiens) (UniProt P24941); test: Inhibition of human CDK2/cyclinE at 1 uM
[30] = Cell number in rat REF52 cells at 1 uM after 3 days as % of control; settings: REF52, 72 h
[31] = target: CDK6/cyclin D3 (Homo sapiens) (UniProt P30281+Q00534); test: Inhibition of human CDK6/cyclinD3 at 1 uM; format: protein-complex assay
[32] = target: Paxillin (Rattus norvegicus) (UniProt Q66H76); test: Decrease in Paxillin Try31 phosphorylation in rat REF52 cells; format: cell-based
How it was run: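 REF52 cells exposed to 1 μm inhibitor for the indicated times, then lysed in CH buffer containing phosphatase and protease inhibitors. Whole-cell lysates resolved by SDS-PAGE and immunoblotted with anti-phospho-Tyr31 paxillin and anti-paxillin.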

[33] = target: Protein DBF4 homolog A (Homo sapiens) (UniProt Q9UBU7); test: Inhibition of ASK at 1 uM
Protein DBF4 homolog A (Homo sapiens), sequence (Q9UBU7 whole entry): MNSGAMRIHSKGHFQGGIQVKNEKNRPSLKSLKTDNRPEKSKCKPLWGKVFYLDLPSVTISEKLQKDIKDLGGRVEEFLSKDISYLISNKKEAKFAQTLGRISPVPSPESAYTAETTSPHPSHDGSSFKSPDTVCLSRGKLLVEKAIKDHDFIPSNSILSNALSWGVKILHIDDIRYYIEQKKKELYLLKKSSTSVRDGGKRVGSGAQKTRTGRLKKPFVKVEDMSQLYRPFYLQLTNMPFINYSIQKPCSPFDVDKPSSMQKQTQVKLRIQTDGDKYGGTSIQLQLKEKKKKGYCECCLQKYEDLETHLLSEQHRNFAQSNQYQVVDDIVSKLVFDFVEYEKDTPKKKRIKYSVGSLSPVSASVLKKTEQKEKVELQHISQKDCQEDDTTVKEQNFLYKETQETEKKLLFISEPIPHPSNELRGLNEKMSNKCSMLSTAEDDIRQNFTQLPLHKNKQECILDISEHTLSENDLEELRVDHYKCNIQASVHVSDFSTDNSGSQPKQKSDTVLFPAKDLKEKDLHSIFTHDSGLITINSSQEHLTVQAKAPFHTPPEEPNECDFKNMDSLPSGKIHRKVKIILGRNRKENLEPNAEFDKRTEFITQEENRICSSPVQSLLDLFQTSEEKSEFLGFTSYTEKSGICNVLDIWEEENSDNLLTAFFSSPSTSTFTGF

T1 sequence (Q05397 whole entry): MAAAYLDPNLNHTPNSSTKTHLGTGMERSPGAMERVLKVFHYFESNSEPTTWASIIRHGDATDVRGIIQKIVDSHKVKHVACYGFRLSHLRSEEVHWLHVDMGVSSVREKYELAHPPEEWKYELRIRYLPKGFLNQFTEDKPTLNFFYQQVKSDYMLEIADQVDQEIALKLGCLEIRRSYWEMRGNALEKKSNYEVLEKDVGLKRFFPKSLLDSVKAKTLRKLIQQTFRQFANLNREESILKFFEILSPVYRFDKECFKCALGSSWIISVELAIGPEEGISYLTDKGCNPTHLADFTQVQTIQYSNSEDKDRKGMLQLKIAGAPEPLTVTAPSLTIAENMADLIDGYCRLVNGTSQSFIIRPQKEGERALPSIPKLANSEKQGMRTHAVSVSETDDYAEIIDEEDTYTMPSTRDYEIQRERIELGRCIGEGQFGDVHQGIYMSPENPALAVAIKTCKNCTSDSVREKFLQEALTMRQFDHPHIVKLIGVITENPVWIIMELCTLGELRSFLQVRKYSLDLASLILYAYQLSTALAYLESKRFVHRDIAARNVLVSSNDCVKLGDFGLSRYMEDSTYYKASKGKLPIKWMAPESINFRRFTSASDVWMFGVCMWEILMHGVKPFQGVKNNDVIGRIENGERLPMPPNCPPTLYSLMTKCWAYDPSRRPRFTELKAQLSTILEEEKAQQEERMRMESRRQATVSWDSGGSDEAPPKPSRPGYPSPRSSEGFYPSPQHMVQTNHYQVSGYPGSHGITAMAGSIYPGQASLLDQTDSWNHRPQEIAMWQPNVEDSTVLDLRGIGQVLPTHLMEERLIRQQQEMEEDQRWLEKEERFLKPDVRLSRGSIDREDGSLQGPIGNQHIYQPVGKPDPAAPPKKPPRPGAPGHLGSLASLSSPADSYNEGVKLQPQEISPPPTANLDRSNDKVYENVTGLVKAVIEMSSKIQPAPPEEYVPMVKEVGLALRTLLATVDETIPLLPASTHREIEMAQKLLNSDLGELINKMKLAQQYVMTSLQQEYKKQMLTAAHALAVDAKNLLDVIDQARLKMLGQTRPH
Paxillin (Rattus norvegicus), sequence (Q66H76 whole entry): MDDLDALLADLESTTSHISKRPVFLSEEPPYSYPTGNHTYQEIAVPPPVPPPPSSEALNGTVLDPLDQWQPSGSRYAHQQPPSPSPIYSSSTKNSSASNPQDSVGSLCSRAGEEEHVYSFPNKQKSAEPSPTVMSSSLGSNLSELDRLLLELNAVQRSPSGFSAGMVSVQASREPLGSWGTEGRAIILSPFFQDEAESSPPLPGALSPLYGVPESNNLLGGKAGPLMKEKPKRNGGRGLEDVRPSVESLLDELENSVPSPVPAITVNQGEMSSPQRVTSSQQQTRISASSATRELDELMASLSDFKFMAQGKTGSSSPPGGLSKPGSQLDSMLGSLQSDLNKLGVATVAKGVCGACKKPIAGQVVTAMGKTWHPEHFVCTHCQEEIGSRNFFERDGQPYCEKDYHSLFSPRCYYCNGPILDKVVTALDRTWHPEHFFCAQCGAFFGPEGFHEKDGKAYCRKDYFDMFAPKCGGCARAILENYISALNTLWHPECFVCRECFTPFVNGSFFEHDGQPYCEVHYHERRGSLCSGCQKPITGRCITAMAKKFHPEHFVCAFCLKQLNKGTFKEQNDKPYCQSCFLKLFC
Cyclin-dependent kinase 1/cyclin B1, sequence (P06493 whole entry): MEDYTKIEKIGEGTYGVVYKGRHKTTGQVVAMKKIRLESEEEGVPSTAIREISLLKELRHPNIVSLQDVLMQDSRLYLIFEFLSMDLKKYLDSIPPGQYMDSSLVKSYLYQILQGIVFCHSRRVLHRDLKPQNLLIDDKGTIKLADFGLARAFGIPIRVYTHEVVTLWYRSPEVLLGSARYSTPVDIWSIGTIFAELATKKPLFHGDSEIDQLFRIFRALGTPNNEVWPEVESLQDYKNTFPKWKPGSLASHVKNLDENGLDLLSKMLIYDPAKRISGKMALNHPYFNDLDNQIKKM
Cyclin-dependent kinase 1/cyclin B1, sequence (P14635 whole entry, further chain): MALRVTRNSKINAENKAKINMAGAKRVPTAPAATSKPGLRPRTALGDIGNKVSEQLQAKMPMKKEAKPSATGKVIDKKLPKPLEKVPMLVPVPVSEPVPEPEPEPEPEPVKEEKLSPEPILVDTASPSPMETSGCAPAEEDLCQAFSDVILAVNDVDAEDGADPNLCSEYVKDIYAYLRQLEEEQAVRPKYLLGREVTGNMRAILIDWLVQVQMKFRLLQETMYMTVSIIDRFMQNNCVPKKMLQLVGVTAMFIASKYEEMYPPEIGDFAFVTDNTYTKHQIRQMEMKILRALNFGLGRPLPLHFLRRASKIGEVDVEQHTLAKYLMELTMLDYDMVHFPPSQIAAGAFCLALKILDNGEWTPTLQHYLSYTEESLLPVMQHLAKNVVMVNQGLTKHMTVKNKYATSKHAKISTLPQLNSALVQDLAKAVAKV
Epidermal growth factor receptor (Homo sapiens), sequence (P00533 whole entry): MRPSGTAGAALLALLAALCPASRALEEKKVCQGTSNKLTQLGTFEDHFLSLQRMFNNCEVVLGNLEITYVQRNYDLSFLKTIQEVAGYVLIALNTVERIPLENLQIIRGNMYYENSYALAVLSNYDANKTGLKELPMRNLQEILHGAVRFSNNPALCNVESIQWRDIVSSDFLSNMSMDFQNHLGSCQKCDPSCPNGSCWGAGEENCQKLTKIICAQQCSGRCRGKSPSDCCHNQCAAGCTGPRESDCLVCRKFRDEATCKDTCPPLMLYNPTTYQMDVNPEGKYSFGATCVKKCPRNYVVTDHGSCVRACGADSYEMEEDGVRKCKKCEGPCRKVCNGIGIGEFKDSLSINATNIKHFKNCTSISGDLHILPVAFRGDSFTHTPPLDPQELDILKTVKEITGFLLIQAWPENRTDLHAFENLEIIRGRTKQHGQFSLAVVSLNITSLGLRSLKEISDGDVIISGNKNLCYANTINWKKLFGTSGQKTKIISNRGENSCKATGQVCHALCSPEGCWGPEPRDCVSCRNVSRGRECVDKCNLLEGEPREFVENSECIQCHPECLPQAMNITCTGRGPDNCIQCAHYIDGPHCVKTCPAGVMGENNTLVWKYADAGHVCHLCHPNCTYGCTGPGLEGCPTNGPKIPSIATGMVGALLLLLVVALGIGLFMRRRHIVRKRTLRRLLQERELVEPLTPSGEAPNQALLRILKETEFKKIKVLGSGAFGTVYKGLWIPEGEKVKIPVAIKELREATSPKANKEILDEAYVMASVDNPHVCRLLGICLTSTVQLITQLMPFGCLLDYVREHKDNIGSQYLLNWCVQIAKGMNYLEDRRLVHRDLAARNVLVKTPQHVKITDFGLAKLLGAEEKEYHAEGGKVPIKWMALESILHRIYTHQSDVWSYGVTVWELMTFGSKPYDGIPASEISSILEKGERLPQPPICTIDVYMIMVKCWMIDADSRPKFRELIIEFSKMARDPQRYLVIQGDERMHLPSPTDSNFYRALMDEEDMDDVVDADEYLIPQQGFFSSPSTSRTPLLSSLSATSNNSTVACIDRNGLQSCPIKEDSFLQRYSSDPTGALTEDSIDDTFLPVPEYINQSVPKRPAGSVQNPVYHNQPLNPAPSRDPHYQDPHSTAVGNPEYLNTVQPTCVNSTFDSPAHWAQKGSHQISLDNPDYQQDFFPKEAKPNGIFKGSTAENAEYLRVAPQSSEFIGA

With `CS(=O)(=O)c1cccc(CNc2nc(Nc3ccc4c(c3)CCC(=O)N4)ncc2C(F)(F)F)c1` the Activity (PC-3 [1]) was “inactive”, the inhibition [2] was 28% and the inhibition [3] was 12%. For the same compound, the IC50 (Focal adhesion kinase 1 [4]) was 100 nM, the inhibition [5] was 48% and the level, % of control at 1 µM (PC-3 [6]) was 109%. It also gave an IC50 (Focal adhesion kinase 1 [7]) of 30 nM, an inhibition [8] of 15% and an inhibition [9] of 0%. It also gave an IC50 (Focal adhesion kinase 1 [10]) of 300 nM, an IC50 [11] of 500 nM and an Activity [12] of 2.2. It also gave an inhibition (Homo sapiens) of 13%, an IC50 (Focal adhesion kinase 1 [13]) of 50 nM and an inhibition [14] of 2%. The Activity [15] was 27%, the inhibition [16] was 0% and the Activity [17] was 1. For the same compound, the inhibition [18] was 48%, the Activity [19] was 0.5 and the IC50 (Focal adhesion kinase 1 [20]) was 11 nM. The IC50 [21] was 486 nM, the inhibition [22] was 56% and the Time (NIH3T3) was 33.1 min. For the same compound, the inhibition [23] was 50%, the inhibition [24] was 36% and the inhibition [25] was 13%. For the same compound, the Activity (PC-3 [26]) was “inactive”, the inhibition [27] was 86% and the Activity [28] was “Active”. For the same compound, the inhibition [29] was 44%, the level, % of control at 1 µM [30] was 141% and the inhibition [31] was 15%. The Activity [32] was “Dose-dependent effect” and the inhibition [33] was 1%.
